Experimental data published in article PMC3024510 (Cancer Immunology, Immunotherapy : CII, 2010).

Experiments:
T2 cells = type: cell-based, human; details: 4 h 51Cr release; singlets
Procedure, shortened: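 Effector: a clone from RCC-patient PBLs given repeated peptide-loaded autologous DC and PBL stimulations, limiting-dilution cloned, and kept on 120 U/ml IL-2. […] Supernatant 51Cr was gamma-counted.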

cancer cells = assay: cold target inhibition assay; type: cell-based; details: unlabeled peptide-loaded T2 cells, inhibitor:target ratio 20:1; singlets
Procedure, shortened: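 51Cr-labeled (1 h) cancer cell line targets, including an HLA-A2− breast cancer line, were co-cultured 4 h with the peptide-specific CTL clone. The clone came from RCC-patient PBLs and was maintained on 120 U/ml IL-2. Unlabeled peptide-loaded T2 cells were added at 20-fold excess over targets. Supernatant 51Cr was gamma-counted.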

[1] = tested on: PBLs from cancer patients; assay: IFN-γ ELISPOT assay, cancer patients; type: cell-based, human; details: all cancer patients tested (BC, MM, RCC)
Procedure, shortened: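 Cells were monocyte-depleted, cryopreserved leukapheresis PBLs from end-stage breast cancer, MM and RCC patients. They were stimulated once with 20 µM peptide, given 40 U/ml IL-2 next day, and tested after 7–8 days. The overnight IFN-γ ELISPOT used 3 × 10^5 cells/well in duplicate ± 5 µM peptide, with 10^4 T2 cells per well. Responders: background-subtracted mean spots ±½ SD >25 per 10^5 cells.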

HLA-A2 = assay: HLA stabilization assay for peptide binding to HLA class I molecules; set-up: species or system human; details: mean value from two experiments; normalized to HIV (40 μM peptide)

Q: What does the source list for ILIDWLVQV [CB204]?
A: lysis of peptide-loaded T2 cells by CB204-specific CTL clone (T2 cells): able to lyse T2 cells loaded with CB204; inhibition of cancer cell lysis by cold T2 target cells presenting the peptide (cancer cells): inhibited lysis of cancer cells; cancer patients with spontaneous T-cell responses [1]: 73%; HLA-A2 stabilization relative to HIV (HLA-A2): stabilizes HLA-A2 to a higher degree than HIV

Q: With “ILKEPVHGV [HIV-1 pol476–484, reference compound]” as the sequence, how does the “lysis of peptide-loaded T2 cells by CB204-specific CTL clone” value (T2 cells) read?
A: The value was “not T2 cells loaded with an irrelevant HIV peptide”.
